The source made the active and inactive calls. No rule for the calls is given here.
Biological target: Muscarinic acetylcholine receptor M3 (Homo sapiens) (UniProt P20309)
Test: human M3 receptor potentiation, selectivity assay for M5 PAM project, CHO cells (AID 651922)
How it was run: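 Assay system: CHO-K1 cells stably expressing human M3 muscarinic receptor, Fluo-4 loaded; Doses: 0.3% DMSO final; Timing: compound pre-incubation 1.5 min, acetylcholine stimulation 50 s, read at 25 °C; Detection: Fluo-4 fluorescence calcium mobilization measurement.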

Muscarinic acetylcholine receptor M3 (Homo sapiens), sequence (P20309 whole entry, looked up): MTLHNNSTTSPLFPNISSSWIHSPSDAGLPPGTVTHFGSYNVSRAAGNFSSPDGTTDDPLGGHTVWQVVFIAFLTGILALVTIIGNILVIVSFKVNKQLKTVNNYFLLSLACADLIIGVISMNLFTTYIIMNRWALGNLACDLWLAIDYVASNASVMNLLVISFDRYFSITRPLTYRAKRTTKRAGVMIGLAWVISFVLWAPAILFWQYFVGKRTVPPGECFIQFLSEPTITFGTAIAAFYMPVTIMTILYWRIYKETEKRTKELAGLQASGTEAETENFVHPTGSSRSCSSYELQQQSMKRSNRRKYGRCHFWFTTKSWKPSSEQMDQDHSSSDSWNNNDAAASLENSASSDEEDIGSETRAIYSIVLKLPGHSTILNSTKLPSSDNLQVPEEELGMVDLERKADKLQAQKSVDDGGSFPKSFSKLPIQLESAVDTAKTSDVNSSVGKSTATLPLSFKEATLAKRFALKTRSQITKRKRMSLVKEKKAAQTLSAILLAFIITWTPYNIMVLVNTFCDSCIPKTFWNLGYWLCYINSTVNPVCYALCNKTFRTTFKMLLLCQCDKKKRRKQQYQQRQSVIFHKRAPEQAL

In the case of `O=C1C(=O)N(CCOc2ccccc2)c2ccc(OC(F)(F)F)cc21`, the outcome is reported as “inactive”.

Source: PubChem BioAssay AID651922 (Vanderbilt Specialized Chemistry Center, 2012)
